According to ChEMBL document CHEMBL3808379, “Isouronium and N-hydroxyguanidinium derivatives as Cell growth inhibitors: A comparative study” (Eur J Med Chem, 2016):
Calls of active or inactive are those of the source. No cut-off for these calls is given here.

How the values were obtained:
[1] = Dissociation constant, pKa of the compound in 10 mM sodium phosphate buffer at pH 2 by UV spectroscopic analysis; assay type: physicochemical
[2] = Binding affinity to salmon sperm DNA assessed as increase in thermal melting temperature by spectrophotometric analysis; conditions: Salmonidae
[3] = Cytotoxicity against human HL60 cells assessed as cell viability reduction incubated for 72 hrs by alamar blue assay; assay type: functional, cell-based; conditions: HL-60, 72 h
How it was run: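 HL-60 cells in log phase, 40,000 per well, were treated in triplicate with compound at 10–100 µM (final, 1:100 from ddH2O stocks) or 1% ddH2O vehicle for 72 h at 37 °C. AlamarBlue was then added for 4.5 h in the dark and fluorescence read at ex 544/em 590 nm. Viability is blank-subtracted and expressed as % of vehicle. IC50 comes from a sigmoidal fit; ≥3 independent experiments.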

HL-60 [4] = experiment: Induction of apoptosis in human HL60 cells assessed as caspase 3/7 activation at 50 to 100 uM after 48 hrs by caspase-glo luminescence assay relative to vehicle control; assay type: functional, cell-based
How it was run: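 HL-60 cells seeded at 20,000 cells/100 μl and treated 48 h with 0, 50 or 100 μM. Viability first measured by AlamarBlue. Cells then lysed with an equal volume of Caspase-Glo 3/7 reagent, shaken 1 h at room temperature in darkness, and luminescence read. Luminescence normalised to viability. Mean ± SEM, ≥3 experiments; P<0.05 taken as significant.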

HL-60 [5] = experiment: Induction of mitochondrial membrane depolarization in human HL60 cells at 50 to 100 uM after 48 hrs by JC1 staining-based flow cytometric analysis relative to vehicle control; assay type: functional, cell-based
How it was run: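 HL-60 cells at 200,000 cells/mL exposed 48 h to 0, 50 or 100 μM. Washed in PBS and stained with JC-1 (5 μM) 30 min at 37 °C. Resuspended in ice-cold PBS and read by flow cytometry: excitation 488 nm, emission 535 (green) and 595 nm (red). Rising green:red ratio scored as ΔΨm loss; % cells with loss reported. Mean ± SEM, ≥3 experiments.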

[6] = Cell cycle arrest in human HL60 cells assessed as accumulation at S phase at 50 uM after 48 hrs by propidium iodide staining-based flow cytometric analysis (reference value: 24.29 +/- 1.37%); assay type: functional; conditions: HL-60
[7] = Cell cycle arrest in human HL60 cells assessed as accumulation at G0/G1 phase at 50 uM after 48 hrs by propidium iodide staining-based flow cytometric analysis (reference value: 58.77 +/- 2.33%); assay type: functional; conditions: HL-60
[8] = Cell cycle arrest in human HL60 cells assessed as accumulation at pre-G1 phase at 50 uM after 48 hrs by propidium iodide staining-based flow cytometric analysis (reference value: 1.41 +/- 0.32%); assay type: functional; conditions: HL-60
[9] = Cell cycle arrest in human HL60 cells assessed as accumulation at G2/M phase at 50 uM after 24 hrs by propidium iodide staining-based flow cytometric analysis (reference value: 16.73 +/- 0.59%); assay type: functional; conditions: HL-60
[10] = Cell cycle arrest in human HL60 cells assessed as accumulation at G2/M phase at 50 uM after 48 hrs by propidium iodide staining-based flow cytometric analysis (reference value: 11.35 +/- 1.05%); assay type: functional; conditions: HL-60
[11] = Cell cycle arrest in human HL60 cells assessed as accumulation at pre-G1 phase at 50 uM after 24 hrs by propidium iodide staining-based flow cytometric analysis (reference value: 0.81 +/- 0.11%); assay type: functional; conditions: HL-60
[12] = Cytotoxicity against human MCF10A cells assessed as cell viability reduction at 50 to 100 uM incubated for 72 hrs by alamar blue-based fluorimetric assay; conditions: mcf-10a
How it was run: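 MCF-10A cells, 2000 per well, were allowed to attach for 24 h, then treated with 50 or 100 µM or with 1% ddH2O vehicle for 72 h. AlamarBlue (10% v/v) was added for 4.5 h at 37 °C in the dark and fluorescence read at ex 544/em 590 nm. Viability is expressed as % of vehicle after blank subtraction; mean ± S.E.M., ≥3 experiments.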

[13] = Cell cycle arrest in human HL60 cells assessed as accumulation at pre-G1 phase at 50 uM after 72 hrs by propidium iodide staining-based flow cytometric analysis (reference value: 2.21 +/- 0.57%); assay type: functional; conditions: HL-60
[14] = Cell cycle arrest in human HL60 cells assessed as accumulation at S phase at 50 uM after 24 hrs by propidium iodide staining-based flow cytometric analysis (reference value: 24.46 +/- 1.15%); assay type: functional; conditions: HL-60
[15] = Cell cycle arrest in human HL60 cells assessed as accumulation at polyploid Gn phase at 50 uM after 48 hrs by propidium iodide staining-based flow cytometric analysis (reference value: 3.02 +/- 0.56%); assay type: functional; conditions: HL-60
[16] = Cell cycle arrest in human HL60 cells assessed as accumulation at polyploid Gn phase at 50 uM after 24 hrs by propidium iodide staining-based flow cytometric analysis (reference value: 2.96 +/- 0.79%); assay type: functional; conditions: HL-60
HL-60 [17] = experiment: Induction of apoptosis in human HL60 cells at 100 uM after 72 hrs by propidium iodide staining-based flow cytometric analysis; assay type: functional
How it was run: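 HL-60 cells seeded at 200,000 cells/mL and treated 72 h, vehicle 1% (v/v) ddH2O. Harvested by centrifugation, fixed overnight in ice-cold 70% EtOH/PBS at −20 °C, then PI-stained 30 min at 37 °C. Flow cytometry of 10,000 gated events. Apoptosis taken from pre-G1 (<2N DNA) peak. Mean ± S.E.M., ≥3 experiments.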

[18] = Cell cycle arrest in human HL60 cells assessed as accumulation at G0/G1 phase at 50 uM after 72 hrs by propidium iodide staining-based flow cytometric analysis (reference value: 59.5 +/- 1.5%); assay type: functional; conditions: HL-60
[19] = Cell cycle arrest in human HL60 cells assessed as accumulation at G0/G1 phase at 50 uM after 24 hrs by propidium iodide staining-based flow cytometric analysis (reference value: 56.05 +/- 1.4%); assay type: functional; conditions: HL-60
[20] = Cytotoxicity against mouse NIH/3T3 cells assessed as cell viability reduction at 50 to 100 uM incubated for 72 hrs by alamar blue-based fluorimetric assay; conditions: nih3t3, 72 h
How it was run: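 NIH/3T3 cells seeded at 10,000 cells/mL and left 24 h at 37 °C before treatment. Compound at 50 or 100 μM final for 72 h, vehicle 1% (v/v) ddH2O. AlamarBlue 10% (v/v) then added for 4.5 h in darkness at 37 °C. Fluorescence read at ex 544/em 590 nm, blank subtracted, expressed as % of vehicle control. Mean ± S.E.M., at least 3 experiments.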

[21] = Cytotoxicity against human Kelly cells assessed as cell viability reduction incubated for 72 hrs by alamar blue assay; assay type: functional, cell-based
How it was run: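 Kelly cells, 6000 per well, were allowed to attach for 24 h, then treated in triplicate at 0.1–100 µM final or with ddH2O vehicle for 72 h at 37 °C. AlamarBlue was added for 4.5 h in the dark and fluorescence read at ex 544/em 590 nm. Blank-subtracted % of vehicle; IC50 from a sigmoidal dose-response fit; ≥3 independent experiments.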

[22] = Cytotoxicity in mouse NIH/3T3 cells assessed as induction of apoptosis at 50 to 100 uM after 72 hrs by propidium iodide staining-based flow cytometric analysis; assay type: cell-based; conditions: nih3t3, 72 h
How it was run: (§1)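 Cells seeded at 6000 cells per cm² and left 24 h, then given compound at 50 or 100 μM or vehicle (1% ddH2O) for 72 h. Trypsinised, fixed overnight at −20 °C in ice-cold 70% EtOH/PBS, then PI-stained 30 min at 37 °C. 10,000 gated events per sample. Sub-diploid (<2N, M1) cells scored as apoptotic. Mean ± S.E.M., ≥3 experiments.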

[23] = Cell cycle arrest in human HL60 cells assessed as accumulation at S phase at 50 uM after 72 hrs by propidium iodide staining-based flow cytometric analysis (reference value: 23.58 +/- 1.38%); assay type: functional; conditions: HL-60
[24] = Cell cycle arrest in human HL60 cells assessed as accumulation at G2/M phase at 50 uM after 72 hrs by propidium iodide staining-based flow cytometric analysis (reference value: 10.53 +/- 0.81%); assay type: functional; conditions: HL-60
[25] = Cell cycle arrest in human HL60 cells assessed as accumulation at polyploid Gn phase at 50 uM after 72 hrs by propidium iodide staining-based flow cytometric analysis (reference value: 3.43 +/- 0.48%); assay type: functional; conditions: HL-60
[26] = Cytotoxicity in human MCF10A cells assessed as induction of apoptosis at 50 to 100 uM after 72 hrs by propidium iodide staining-based flow cytometric analysis; assay type: cell-based; conditions: mcf-10a; how it was run: as §1

N=C(N)Oc1ccc(Oc2ccc(OC(=N)N)cc2)cc1
pKa [1]: 10.4
ΔTm [2]: 5 °C
IC50 [3]: > 100 µM

N=C(N)Oc1ccc(Sc2ccc(O)cc2)cc1
Activity (HL-60 [4]): Active
Activity (HL-60 [5]): Active
Activity [6]: 10.4%
Activity [7]: 12.7%
Activity [8]: 55.5%
Activity [9]: 52.4%
Activity [10]: 5.98%
Activity [11]: 9%
Activity [12]: Non-toxic
Activity [13]: 39.9%
Activity [14]: 14.9%
Activity [15]: 15.3%
Activity [16]: 11.6%
ΔTm [2]: 2 °C
Activity (HL-60 [17]): 63.6%
Activity [18]: 18.2%
Activity [19]: 11.2%
IC50 [3]: 52.9 µM
Activity [20]: Toxic
IC50 [21]: 33.9 µM
Activity [22]: Non-toxic
Activity [23]: 16.2%
Activity [24]: 8.67%
Activity [25]: 15.8%
Activity [26]: Non-toxic
